Source: PubChem BioAssay
The list is not random: actives were taken first. Their share in the collection is about 2.2%.
Dyrk1A ADPGlo – blocks rat Dyrk1A kinase activity | 310,000 tested, 0.43% active | ADP-Glo luminescence, NFATc1 peptide | inhibition, % at 12.5 µM | Q63470; in the data active means inhibition above about 50%
CAL PDZ FP-1 – inhibitors of human CAL PDZ peptide binding; inhibition, % at 20 µM; 330,000 tested, 0.02% active; AID 504414; Q9HD26; purified CAL PDZ, TMR-peptide fluorescence polarization, 1 h;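 active means highest replicate inhibition of at least 40%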
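Read-out basis: mP drop reported as inhibition | Assay system: Tagged CAL PDZ protein CerCALP, purified | Benchmarks: Unlabelled peptide for full inhibition, DMSO wells as neutral | Schedule: 1 h incubation at room temperature before polarization reading | Buffer or medium: Sodium phosphate/NaCl buffer pH 7.4 with TCEP, IgG, Thesit | Doses: Single point, 20 µM | Measured by: Fluorescence polarization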
Rtt109 Vps75 – inhibitors of Candida albicans Rtt109/Vps75 histone acetyltransferase; Q5AAJ8; purified Rtt109/Vps75, ThioGlo CoA-SH fluorescence, 4 h; inhibition, % at 34.9 µM; 330,000 tested, 0.16% active; AID 540336;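 active means inhibition of at least 50% in every replicate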
Target sequence (Q5AAJ8 whole entry, looked up): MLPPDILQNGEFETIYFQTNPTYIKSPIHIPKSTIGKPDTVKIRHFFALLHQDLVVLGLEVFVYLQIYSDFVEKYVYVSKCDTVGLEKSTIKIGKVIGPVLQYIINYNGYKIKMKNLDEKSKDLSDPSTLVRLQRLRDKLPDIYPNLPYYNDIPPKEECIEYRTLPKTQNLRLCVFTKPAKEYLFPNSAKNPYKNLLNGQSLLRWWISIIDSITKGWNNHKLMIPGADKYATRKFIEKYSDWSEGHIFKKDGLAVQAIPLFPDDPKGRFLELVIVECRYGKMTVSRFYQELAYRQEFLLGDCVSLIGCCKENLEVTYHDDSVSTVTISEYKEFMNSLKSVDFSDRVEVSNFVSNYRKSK
CDK5 p35 inh – CDK5/p35 (human) kinase inhibition. inhibition, % at 10 µM. Recombinant CDK5/p35, ADP-Glo luminescence, 60 min. AID 488839. 330,000 tested, 0.01% active;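 active means highest replicate inhibition of at least 50% and at least 75% of replicates reaching 50%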
dFosB activator – activators of mouse delta FosB homodimer | activation, % at 25 µM | 340,000 tested, 0.99% active | AID 493131 | P13346 | purified delta FosB, TAMRA-CDK5 oligo fluorescence polarization; percent of positive-control signal above neutral wells;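 active means mean activation above about 17%, with every replicate also reaching it, limit read from the data, passing the limit was not always enough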
CAL PDZ FP-2 – blocks peptide binding to the human CAL PDZ domain. Q9HD26. purified CAL PDZ, TMR-peptide fluorescence polarization, 1 h. inhibition, % at 24.9 µM. 300,000 tested, 0.92% active;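 active means mean inhibition of at least 30% with at least half of replicates also reaching 30%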
Hits are given with their value; - = inactive; . = no result given; + = active, no number.

SMILES | Dyrk1A ADPGlo | CAL PDZ FP-1 | Rtt109 Vps75 | CDK5 p35 inh | dFosB activator | CAL PDZ FP-2
CC(=O)Nc1ccc(NC(=O)Nc2ccc3c(c2)N(C)C(=O)CS3)cc1 | - | - | - | - | - | -
Cc1ccc(C(=O)O/N=C(\N)c2ccccn2)c(C)c1 | - | - | - | 50.5 | - | -
O=C(NCc1ccncc1)C(=O)NCC(c1ccco1)N1CCN(c2ccc(F)cc2)CC1 (stereo not given) | - | - | 53.1 | - | - | -
COc1ccc(N(CC(=O)N/N=C(\C)c2ccccc2)S(=O)(=O)c2ccccc2)cc1 | - | - | - | - | - | -
O=C(NC(C(=O)O)c1ccccc1)c1ccccc1 (stereo not given) | - | - | - | - | - | -
O=c1c(OC2OC(CO)C(O)C(O)C2OC2OC(CO)C(O)C(O)C2O)c(-c2ccc(O)cc2)oc2cc(O)cc(O)c12 (stereo not given) | - | - | - | - | - | -
COC(=O)c1sccc1NC(=O)C12CC3CC(CC(C3)C1)C2 | - | - | - | - | - | -
CCOc1ccc(OCCNC(=O)c2ccc3c(c2)nnn3CC)cc1 | . | - | - | - | - | .
O=C(CSCc1ccccc1)Nc1ccccc1C(=O)Nc1ccc(C(=O)O)cc1 | - | - | - | - | - | -
COc1ccccc1CNc1nc(-c2cc(C)n(C)c2C)cs1 | - | - | - | - | 18.0 | -
O=C(NCCCN1CCCC1=O)c1cc2nc(-c3ccco3)cc(C(F)(F)F)n2n1 | - | - | - | - | - | 57.7
N/C(=N\OC(=O)c1ccc2c(c1)OCO2)c1ccncc1 | - | - | - | - | - | 48.3
Cc1cc(C(=O)OCC(=O)Nc2c(Cl)cccc2Cl)c(C)o1 | - | - | - | - | 21.6 | -
O=C(O)CCSCCCN1C(=O)c2cccc3cccc(c23)C1=O | - | - | - | - | - | -
O=C1C=C(c2ccccc2)OC(c2ccccc2)O1 (stereo not given) | - | - | - | - | - | 47
COc1ccc(CNC[C@@H](CCCCN(C)Cc2ccc(OC)cc2)N2C[C@H](c3ccccc3)N(CCc3ccc(Cl)c(Cl)c3)C(=O)C2=O)cc1 | - | - | - | - | 45.5 | -
CC(C)CC(C)c1cc(N)nc2nc3ccccc3n12 (stereo not given) | - | - | - | - | - | -
CC(C)Oc1ccc(S(=O)(=O)N2CCOCC2)cc1NC(=O)c1cc([N+](=O)[O-])ccc1N1CCOCC1 | - | - | - | - | - | -
CC(C)c1cc(C(=O)N2CCCC(N3CCN(c4ccc(F)cc4)CC3)C2)no1 (stereo not given) | - | - | - | - | - | 56.8
CN(C)S(=O)(=O)c1ccc(NC(=O)CCNC(=O)c2ccco2)cc1 | - | - | - | - | - | -
NC(=S)N=Nc1c(O)n(Cc2ccccc2)c2ccccc12 | - | - | - | - | - | -
O=C(CNC1CCCCC1)Nc1ccc([N+](=O)[O-])cc1C(=O)Nc1ccccc1F | - | - | - | - | - | 63
COc1ccc(C)cc1-n1c(SCC(=O)Nc2cc(C)on2)nc2sc(C)c(C)c2c1=O | . | . | - | - | - | 80.6
CCn1ccnc1CN1CCc2c([nH]c3ccccc23)C1C(C)(C)C (stereo not given) | - | - | - | - | - | 79.7
Cc1onc(-c2ccc(Cl)cc2Cl)c1-c1csc(N/N=C/c2ccccc2)n1 | - | - | - | - | - | 54.2
SMILES | Dyrk1A ADPGlo | CAL PDZ FP-1 | Rtt109 Vps75 | CDK5 p35 inh | dFosB activator | CAL PDZ FP-2
COc1ccc(S(=O)(=O)NNC(=O)c2ccc(-n3c(C)ccc3C)cc2)cc1 | - | - | - | - | - | .
COc1cc(N=Nc2cccc(S(N)(=O)=O)c2)c2ccccc2c1N | 58 | - | - | - | - | -
Cc1cccc(N(CC(=O)NCc2ccc3c(c2)OCO3)C(=O)CCC(=O)Nc2ccccn2)c1C | - | - | - | - | - | 91.6
Cc1ccc(C(=O)NC(C)c2nnc(SCC(=O)NC3CCCC3)n2C)cc1 (stereo not given) | - | - | - | - | - | -
Cn1c(NCc2ccco2)nc2c1c(=O)n(Cc1ccc(Cl)c(Cl)c1)c(=O)n2C | - | - | - | - | - | 76
COCCCn1c(=O)c2sccc2n2c(CCCC(=O)NCc3cccc(OC)c3)nnc12 | - | - | - | - | - | 46.8
Cc1cc(C(=O)COC(=O)C2CCN(C(=O)c3ccc(Cl)cc3)CC2)c(C)n1CC1CCCO1 (stereo not given) | - | - | - | - | - | 66.5
O=C(NCC(c1ccco1)N1CCN(c2ccccc2)CC1)C(=O)NC1CCCC1 (stereo not given) | - | - | - | - | - | .
